PTEN del growth: growth suppressors of cells with PTEN tumor suppressor deletion; AID 827; HCT116 PTEN-null viability, CellTiter-Glo, 60 h; hits give low values; viability, % at 10 µM; 1.2% of 140,000 active;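 active = viability at or below a set limit, 4 SD under the median of all tested compounds, cut at about 3.7% in these data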;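 also: PTEN knockout HCT116 line with beta catenin targeted HCT116 as companion control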
TNAP inh hiacc: inhibitors of human TNAP at high phosphate acceptor concentration; AID 1135; P05186; inhibition, % at 20 µM; 0.03% of 200,000 active; purified TNAP, CDP-star luminescence, 1 M DEA;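 active = over 50% inhibition of tissue-nonspecific alkaline phosphatase at 20 µM in the single-dose screen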
Target sequence (P05186 whole entry, looked up): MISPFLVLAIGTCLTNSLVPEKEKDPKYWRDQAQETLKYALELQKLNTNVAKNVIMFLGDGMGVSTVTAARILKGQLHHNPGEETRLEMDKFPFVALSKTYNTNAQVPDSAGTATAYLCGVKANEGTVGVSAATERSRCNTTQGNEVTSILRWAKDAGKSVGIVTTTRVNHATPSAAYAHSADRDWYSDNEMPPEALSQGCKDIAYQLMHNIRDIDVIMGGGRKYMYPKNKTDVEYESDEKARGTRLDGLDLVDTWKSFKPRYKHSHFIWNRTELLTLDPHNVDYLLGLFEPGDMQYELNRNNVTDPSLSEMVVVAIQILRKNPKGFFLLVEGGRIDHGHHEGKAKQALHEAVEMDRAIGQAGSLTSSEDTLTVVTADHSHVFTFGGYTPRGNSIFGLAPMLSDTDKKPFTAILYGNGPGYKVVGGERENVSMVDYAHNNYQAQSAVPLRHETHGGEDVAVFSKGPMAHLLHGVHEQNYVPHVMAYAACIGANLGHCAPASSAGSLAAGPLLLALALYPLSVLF
TNAP inh noacc: TNAP (human) inhibition, acceptor-free conditions; purified TNAP, CDP-star luminescence, 30 min; inhibition, % at 20 µM; 0.26% of 200,000 active; AID 1012;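 active = tissue-nonspecific alkaline phosphatase inhibition above about 50% at 20 µM in the single-dose screen, limit read from the data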
TNAP act hi DEA: activators of human TNAP at high phosphate acceptor concentration; purified TNAP, CDP-star luminescence, 1 M DEA, 30 min; hits give high values; 0 = EDTA background, 1 = DMSO-only activity; activation factor at 20 µM; 200,000 tested, under 10 active;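 active = activation factor at least 2 at 20 µM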
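Test system – human TNAP · Doses – 20 µM single point · Incubation – 30 min, room temperature · Signal – luminescent substrate turnover signal · Read-out basis – activation factor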
L major viab: Leishmania major promastigote growth inhibition; inhibition, % at 10 µM; Leishmania major promastigotes, resazurin fluorescence viability; 9% of 200,000 active; AID 1063; in the data active = inhibition above about 50%;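 also: promastigotes grown with compound for 44 hours at 28 °C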
bCat KO growth: beta-catenin-lacking colon tumor cell growth suppression; 1.5% of 140,000 active; HCT116 beta-catenin knockout viability, CellTiter-Glo, 60 h; hits give low values; viability, % at 10 µM;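 active = viability at or under a set limit, the compound median less 4 SD, cut at about 6% in these data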
Numbers stand for hits; i = inactive; nt = no result given. Only some compounds are listed: those with a hit (about 9.6% of all), similar ones and a draw of the others.

SMILES	PTEN del growth	TNAP inh hiacc	TNAP inh noacc	TNAP act hi DEA	L major viab	bCat KO growth
Cc1ccc(C(=O)CN(C(=O)c2ccc(Cl)cc2)N2C(=O)CCC2=O)cc1	nt	i	i	i	89	nt
O=C(NC1CC2CCCC(C1)N2CC(=O)N1CCCc2ccccc21)C1CCCCC1 (stereo not given)	i	i	i	i	57.0	i
O=C(COc1ccccc1)Nc1ccc(Cl)cc1Cl	nt	i	i	i	i	nt
C=CCC(C=C)[N+]1(CC(=O)OC)CCCCC1 (stereo not given)	nt	i	i	i	i	nt
CCOC(=O)C1=C(CC)Nc2ccccc2N=C1NC(=O)c1ccc(S(=O)(=O)N2CCCC2)cc1	nt	i	i	i	i	nt
CC(=O)Nc1cc[n+](C(C)C(=O)c2ccc(Br)cc2)cc1 (stereo not given)	nt	i	i	i	i	nt
Fc1ccc(-n2cc(CNCCc3ccccn3)c(-c3ccccc3Cl)n2)cc1	nt	i	i	i	i	nt
CCNc1nc(NCC)nc(N(n2cnnc2)S(=O)(=O)c2ccc(C)cc2)n1	i	i	i	i	i	i
CC1CCN(C(=O)c2ccc(SCc3ccccc3F)c([N+](=O)[O-])c2)CC1	i	i	i	i	69	i
OCc1cn(-c2ccc(Cl)cc2)nn1	nt	i	i	i	i	nt
CN(C)C(CNC(=S)Nc1cccc(Cl)c1)c1cccnc1 (stereo not given)	nt	i	i	i	i	nt
C=CCNC(=O)C1CCN(c2ccc(S(=O)(=O)N3CCOCC3)cc2[N+](=O)[O-])CC1	nt	i	i	i	i	nt
COc1ccc(NC(=O)c2cc(-c3ccccc3)oc2C)cc1	i	i	i	i	56	i
CCN(CC)S(=O)(=O)c1ccc(N2CCOCC2)c(NC(=O)CC23CC4CC(CC(Br)(C4)C2)C3)c1	i	i	i	i	51	i
O=[N+]([O-])c1nn(-c2ccccc2)n(O)c1=NC1CCN(Cc2ccccc2)CC1	nt	i	i	i	i	nt
Cc1cc(C)nc(NS(=O)(=O)c2ccc(N/C=C/C(=O)c3ccc(Cl)c(Cl)c3)cc2)n1	i	i	i	i	i	i
Cc1ccc(-c2noc(CSc3nnc(CCc4ccccc4)n3-c3ccccc3)n2)cc1	i	i	i	i	i	i
Cc1ccc2nc(N/N=C\c3ccc([N+](=O)[O-])o3)nc(-c3ccccc3)c2c1	3.0	i	i	i	98	2.1
Cn1c(=O)c2c(SCC(=O)N3CCCc4ccccc43)nc(CC(C)(C)C)nc2n(C)c1=O	i	i	i	i	52	4.8
O=C(c1ccco1)N1CCN(C(c2cccs2)c2nnnn2C2CCCCC2)CC1 (stereo not given)	i	i	i	i	60	i
Cc1cccc(COCC(CC(C)C)N2CCN(C(=O)c3ccc(C(F)(F)F)cc3)CCC2=O)c1 (stereo not given)	i	i	i	i	i	i
OCC1(Cc2cccc(F)c2)CCN(Cc2ccc3cccc(F)c3n2)CC1	nt	i	i	i	88.4	nt
C=CCNCCOCCOc1ccccc1-c1ccccc1	nt	i	i	i	95	nt
CC(=O)c1ccc(OC(=O)C(CCS(C)(=O)=O)N2C(=O)c3ccccc3C2=O)cc1 (stereo not given)	i	i	i	i	67	i
Cc1c(C(=O)Nc2cccc(Cl)c2)oc2ccc(S(=O)(=O)N3CCC4(CC3)OCCO4)cc12	i	i	i	i	51.7	i
SMILES	PTEN del growth	TNAP inh hiacc	TNAP inh noacc	TNAP act hi DEA	L major viab	bCat KO growth
Cc1ccccc1/C=C/c1cc[n+](C)cc1	nt	i	i	i	i	nt
COc1ccc(C)cc1NC(=O)C(Sc1nnc2ccccn12)c1ccccc1 (stereo not given)	i	i	i	i	i	i
CCOc1ccccc1CNCc1ccc(C(=O)O)cc1	nt	i	i	i	i	nt
C=CCC1CCCC(=O)N2CC[C@H](O)C12 (stereo not given in full)	i	i	i	i	i	i
CCOCCCNCc1cc(Br)ccc1OCc1ccccc1	i	i	i	i	83	i
CCOC(=O)c1c(NC(=O)CCN2CCOCC2)sc(C)c1-c1ccccc1	nt	i	i	i	52	nt
O=C(Oc1c(-c2ccccc2Cl)oc2ccccc2c1=O)c1ccc(Cl)cc1	i	i	i	i	55	i
CC(C)N(c1ccccc1)c1ccc(NC(=O)CCl)cc1	nt	i	i	i	55	nt
Cc1cc(Cl)ccc1OCC(=O)NCCCN1CCOCC1	i	i	i	i	92	i

Assay outcomes deposited in PubChem BioAssay by several laboratories.
